SMILES strings stand for the structures. ≈ marks a conversion by molar mass, not a printed value.

Test [1] relates to Salmonella enterica. The experiment in a line: Antimicrobial activity against Salmonella enterica serotype telelkebir isolate AM21420 expressing qnrB5 gene by broth microdilution method. The format is functional. Put shortly:
(§1)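 MICs for 14 to 17 antimicrobial agents were measured by commercial broth microdilution panels. Isolates were screened for aac(6′)-Ib by SYBR green real-time PCR: 0.4 μM each primer, 35 cycles (95°C 20 s, 55°C 30 s, 72°C 30 s), then a 70–90°C melt curve.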
For orientation: Dilution methods test growth across graded concentrations, often in twofold steps.

The subject of test [2] is Salmonella typhimurium. In words: Antimicrobial activity against multidrug-resistant Salmonella enterica serotype Typhimurium isolate AM27125 expressing qnrB5 gene by broth microdilution method.
Test [3] in a line: Antimicrobial activity against tetracycline-resistant Salmonella enterica serotype Saintpaul isolate AM30594 expressing qnrS1 gene by broth microdilution method.
Test [4] can be described thus: Antimicrobial activity against multidrug-resistant Salmonella enterica serotype Corvallis isolate AM25736 expressing qnrS1 gene by broth microdilution method.
Test [5] can be described thus: Antimicrobial activity against multidrug-resistant Salmonella enterica serotype Corvallis isolate AM20376 expressing qnrS1 gene by broth microdilution method.
Test [6] concerns Salmonella typhimurium. The experiment in a line: Antimicrobial activity against multidrug-resistant Salmonella enterica serotype Typhimurium isolate AM27549 expressing qnrS1 gene by broth microdilution method.
Test [7] relates to Salmonella typhimurium. The experiment in a line: Antimicrobial activity against multidrug-resistant Salmonella enterica serotype Typhimurium var. O:5 isolate AM25008 expressing aac(6')-Ib-cr gene by broth microdilution method.
Test [8] can be described thus: Antimicrobial activity against multidrug-resistant Salmonella enterica serotype Montevideo isolate AM28704 expressing qnrA1 gene by broth microdilution method.
Test [9] deals with Salmonella typhimurium. The experiment in a line: Antimicrobial activity against multidrug-resistant Salmonella enterica serotype Typhimurium isolate AM27315 expressing qnrS1 gene by broth microdilution method.
Test [10] concerns Salmonella typhimurium. In words: Antimicrobial activity against Salmonella enterica serotype Typhimurium isolate AM29365 expressing qnrS1 gene by broth microdilution method.
The nature of test [11]: Antimicrobial activity against trimethoprim-sulfamethoxazole-resistant Salmonella enterica serotype Montevideo isolate AM19383 expressing qnrS1 gene by broth microdilution method.
The nature of test [12]: Antimicrobial activity against Salmonella enterica serotype Corvallis isolate AM25927 expressing qnrS1 gene by broth microdilution method.
The test system of test [13] is Salmonella typhimurium. The experiment in a line: Antimicrobial activity against Salmonella enterica serotype Typhimurium isolate AM29869 expressing qnrS1 gene by broth microdilution method.
Test [14] has as its system Salmonella enterica. The experiment in a line: Antimicrobial activity against nalidixic acid-resistant Salmonella enterica serotype Kiambu isolate AM27031 expressing qnrB5 gene by broth microdilution method. The format is functional. Put shortly:
as §1

Test [15] has as its system Salmonella enterica. The experiment in a line: Antimicrobial activity against multidrug-resistant Salmonella enterica serotype Cubana isolate AM28764 expressing qnrB2 gene by broth microdilution method. Format: functional. Summed up: as §1
Test [16] is described as follows: Antimicrobial activity against tetracycline- and trimethoprim-sulfamethoxazole-resistant Salmonella enterica serotype Saintpaul isolate AM26790 expressing qnrS1 gene by broth microdilution method.
For the next test, the system named is Salmonella enteritidis. The experiment in a line: Antimicrobial activity against ampicillin- and streptomycin-resistant Salmonella enterica serotype Enteritidis isolate AM25798 expressing qnrS1 gene by broth microdilution method.
For test [17], the system named is Salmonella enterica. In words: Antimicrobial activity against Salmonella enterica serotype Aqua isolate AM26209 expressing qnrB5 gene by broth microdilution method. Format: functional. Put shortly:
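Broth microdilution panel of 14 to 17 antimicrobial agents against human clinical non-Typhi Salmonella isolates, read as MIC. The study enrolled isolates with decreased ciprofloxacin susceptibility (≥0.25 mg/liter). qnr genes were detected by previously described methods. 2006 data are preliminary.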

As to `O=C(O)c1cn(C2CC2)c2cc(N3CCNCC3)c(F)cc2c1=O` [CIPROFLOXACIN], the MIC with Salmonella enterica [1] was found to be 0.5 µg/mL (≈ 1.51 µM); with Salmonella typhimurium [2], 0.5 µg/mL (≈ 1.51 µM); in [3] it was 0.5 µg/mL (≈ 1.51 µM); in test [4] it was 0.25 µg/mL (≈ 0.754 µM); in [5] it was 0.5 µg/mL (≈ 1.51 µM); against Salmonella typhimurium [6] it was 0.5 µg/mL (≈ 1.51 µM). For the same molecule, the minimal inhibitory concentration (MIC) in the test with Salmonella typhimurium [7] came out at 1 µg/mL (≈ 3.02 µM); in test [8] it was 0.25 µg/mL (≈ 0.754 µM); in the test on Salmonella typhimurium [9] it was 0.5 µg/mL (≈ 1.51 µM); in the test on Salmonella typhimurium [10] it was 0.5 µg/mL (≈ 1.51 µM); in test [11], 0.5 µg/mL (≈ 1.51 µM); in [12] it was 0.25 µg/mL (≈ 0.754 µM). For the same molecule, the MIC with Salmonella typhimurium [13] is 0.5 µg/mL (≈ 1.51 µM); in the test with Salmonella enterica [14], 0.5 µg/mL (≈ 1.51 µM); in the test with Salmonella enterica [15], 0.5 µg/mL (≈ 1.51 µM); in test [16], 0.5 µg/mL (≈ 1.51 µM); against Salmonella enteritidis, 0.5 µg/mL (≈ 1.51 µM); against Salmonella enterica [17], 0.25 µg/mL (≈ 0.754 µM).

What is called MIC is the smallest concentration in the dilution series that meets the test's criterion for growth inhibition.

These data come from ChEMBL document CHEMBL1649158, “Emergence of plasmid-mediated quinolone resistance among non-Typhi Salmonella enterica isolates from humans in the United States” (2009).
